# Experimental data as given in article PMC9170026 (Proceedings of the National Academy of Sciences of the …, 2022).
# Like-named read-outs stand apart in the source and are kept apart here.
# Legend:
# [1] = Metabolic stability in human liver S9 fraction; assay type: in vitro ADME
# [2] = target: T1, IKKβ (Homo sapiens, UniProt O14920); test: KinomeSCAN binding to IKKβ
# T1 sequence (O14920 1-756): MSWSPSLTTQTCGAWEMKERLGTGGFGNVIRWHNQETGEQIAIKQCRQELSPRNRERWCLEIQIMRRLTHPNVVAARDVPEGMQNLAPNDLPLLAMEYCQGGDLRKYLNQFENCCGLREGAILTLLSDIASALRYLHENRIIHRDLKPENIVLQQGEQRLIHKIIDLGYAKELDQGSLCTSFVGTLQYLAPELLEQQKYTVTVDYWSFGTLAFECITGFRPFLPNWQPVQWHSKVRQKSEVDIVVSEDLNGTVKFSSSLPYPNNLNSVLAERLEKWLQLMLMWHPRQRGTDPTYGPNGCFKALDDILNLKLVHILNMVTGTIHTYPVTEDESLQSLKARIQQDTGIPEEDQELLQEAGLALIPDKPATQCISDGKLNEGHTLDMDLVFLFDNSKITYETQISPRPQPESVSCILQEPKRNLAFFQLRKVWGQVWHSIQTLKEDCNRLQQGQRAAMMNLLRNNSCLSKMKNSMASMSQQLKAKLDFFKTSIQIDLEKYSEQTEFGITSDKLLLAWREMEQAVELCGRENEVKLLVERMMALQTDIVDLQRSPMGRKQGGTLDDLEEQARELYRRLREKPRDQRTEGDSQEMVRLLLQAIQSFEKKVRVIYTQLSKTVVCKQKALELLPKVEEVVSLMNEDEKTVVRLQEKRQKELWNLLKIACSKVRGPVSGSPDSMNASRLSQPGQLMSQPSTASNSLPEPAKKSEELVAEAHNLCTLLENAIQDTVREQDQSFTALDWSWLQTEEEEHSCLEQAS
# [3] = target: T1, IKKβ; test: 10-point dose-response IKKβ kinase activity assay; assay type: biochemical
# [4] = tested on: 328 kinase-associated peptides that correspond to 254 kinases; test: KiNativ kinome profiling dose-response in PANC1 lysate; assay type: binding; details: PANC1 cell lysates, 1.25-10 μM
# Procedure, shortened: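 KiNativ kinome profiling done as a dose-response in PANC1 cells. Test compound was used at 1.25, 2.5, 5, 7.5 and 10 μM. Each kinase inhibited was recorded at each concentration.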
# [5] = tested on: p-IKKβ; test: p-IKKβ levels in MiaPaCa2 cells; assay type: cell-based; details: Homo sapiens, MIA PaCa-2, read-out: IC50 for reduction of p-IKKβ levels
# [6] = tested on: TNF-α–induced MAP3K1-IKKβ–mediated NF-κB activity; test: HeLa luciferase reporter under NF-κB response element; assay type: cell-based
# [7] = tested on: TNF-α–induced MAP3K1-IKKβ–mediated NF-κB activation; assay type: cell-based; details: MAP3K1-WT transfected HeLa, TNF-α 20 ng/mL, 6 h
# [8] = tested on: MAP3K1-WT–induced p-IKKβ; test: Western blot of MAP3K1-WT transfected HeLa cells; assay type: cell-based
# [9] = tested on: NF-κB pathway proteins; test: Western blot of NF-κB pathway proteins in MiaPaCa2 cells, 6 h; assay type: cell-based, human; details: MiaPaCa2, 6h, dose-response
# [10] = tested on: T3M4 orthotopic pancreatic tumors; test: T3M4 orthotopic xenograft model; assay type: in vivo, athymic nude mice; details: 40 mg/kg, by mouth
# [11] = Oral and intravenous dose pharmacokinetic studies in mice; details: mouse, in vivo
# [12] = target: MAP3K12; details: cited from earlier work
# [13] = tested on: TNF-α–induced IKKβ-mediated NF-κB activation; test: Dual luciferase assay-based screen of quinoxaline analogs; assay type: cell-based; details: relative to parent analog / 13-197
# Procedure, shortened: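 Dual-luciferase NF-κB reporter screen of quinoxaline analogs against TNF-α–stimulated, IKKβ-mediated NF-κB activation. Two reference compounds, the parent quinoxaline and an allosteric IKKβ inhibitor, served as controls marking the ends of the activity range. n = 4, reported as average ± SEM. P values from a two-tailed Student's t test.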
smiles,measurement,setting,value
Cn1cc(-c2cnc3ccc(NC(=O)Nc4ccc(F)c(Br)c4)cc3n2)cn1 [39-100],improvement of t1/2 (stability) over 13-197,[1],~8 fold
same,major metabolites,[1]; 2h post-incubation,"demethylated, glucuronidated, and sulfated products"
same,in vitro IKKβ binding,[2],did not bind
same,in vitro IKKβ binding,[2]; listed as IKAM-1,inactive
same,in vitro IKKβ enzymatic inhibition,[3],inactive
same,kinome selectivity,[4],selectively inhibits MAP3K1
same,IC50,[5],2300 ± 200 nM
same,inhibition of TNF-α–induced NF-κB reporter activity,[6],selectively inhibited
same,inhibition of TNF-α–induced MAP3K1-IKKβ–mediated NF-κB activation,[7],inhibited
same,MAP3K1-WT–induced p-IKKβ,[8],inhibited
same,Bcl-xL levels,[9],no change in Bcl-xL
same,IκBα phosphorylation,[9],inhibited IκBα phosphorylation in a dose-dependent manner
same,Ki67 and CD31+ tumor cells vs vehicle,[10],reduced Ki67 and CD31^+ tumor cells
same,p-IKKβ expression in tumors (IHC) vs vehicle,[10],reduced expression of p-IKKβ
same,improvement in oral bioavailability over 13-197,[11],~12 fold
CC(C)n1nc(-c2cnc(N)c(OC(F)(F)F)c2)cc1C1[C@H]2CN(C3COC3)C[C@@H]12 (some centres unmarked) [DLK-In-1],Ki,[12],3 nM
Cn1cc(-c2cnc3ccc(NC(=O)Nc4ccc(Br)cc4)cc3n2)cn1 [analog 5],inhibition of TNF-α–induced IKKβ-mediated NF-κB activity (SAR screen),[13],improved activity
Cn1cc(-c2cnc3ccc(NC(=O)Nc4ccccc4Br)cc3n2)cn1 [analog 13],inhibition of TNF-α–induced IKKβ-mediated NF-κB activity (SAR screen),[13],reduced the activity
Cn1cc(-c2cnc3ccc(NC(=O)Nc4cccc(Br)c4)cc3n2)cn1 [compound 12],inhibition of TNF-α–induced IKKβ-mediated NF-κB activity (SAR screen),[13],further improved the activity
same,improvement of t1/2 (stability) over 13-197,[1],four-fold better
same,Bcl-xL levels,[9],no change in Bcl-xL
same,IκBα phosphorylation,[9],inhibited IκBα phosphorylation in a dose-dependent manner
same,Mcl-1 levels,[9],robust reduction in Mcl-1 levels
